# Tb MetRS inh = T. brucei MetRS inhibitors, primary screen, biochemical, luminescence | inhibition, % at 11.9 µM | AID 624268, 2012 | actives 0.4% (n = 360,000) | purified T. brucei MetRS, ATP depletion, Kinase-Glo luminescence | methionyl-tRNA synthetase (Trypanosoma brucei brucei);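 active = inhibition above a per-plate cutoff of the control wells' mean inhibition plus 3 SD, cut at about 5.5% in these data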;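 also: 0% = DMSO wells median and 100% = median of wells with control inhibitor compound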
#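 technique = Kinase-Glo luminescence, ATP depletion format | system = purified MetRS (methionyl-tRNA synthetase) enzyme from Trypanosoma brucei | timing = 15 min preincubation, 2 h reaction, all 25 °C | evaluation = percent inhibition versus plate control medians | dosing = single dose, 11.9 µM final nominal, 0.9% final DMSO | also added = substrates ATP, L-methionine and bulk Escherichia coli tRNA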
# CHOP UPR activ = activators of apoptotic CHOP UPR arm, primary screen, cell-based, CHO-CHOP luciferase reporter, luminescence, uHTS | UPR activation; percent of tunicamycin response over DMSO baseline | activation, % at 10 µM | actives 0.34% (n = 330,000) | AID 449763, 2010;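 active = at 10 µM dose, activation of 40% or more, normalized to positive control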;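 also: 100% = tunicamycin at 10 µg/mL and 0% = DMSO alone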
#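 System: CHO-CHOP luciferase reporter cell line; amount: 500 cells/well; buffer or medium: F12 medium containing 10% fetal bovine serum; incubation: 6 h compound exposure at 37 °C after overnight seeding; measured by: luciferase luminescence after 10 min with Steady-Glo reagent; evaluation: % reporter activation, DMSO baseline versus tunicamycin full activation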
# V-ATPase pH = regulators of yeast V-ATPase proton pumping, primary screen, pHLuorin cytosolic pH fluorescence | S. cerevisiae | response, % at 10 µM | actives 0.37% (n = 350,000); in the data active = response mostly above about 7.3%, no sharp cut-off; inactive = mostly below about 5.4%; also: actives read high
# CHOP inhibitor = inhibitors of CHOP promoter induction, primary screen, cell-based, unfolded protein response, luciferase reporter | inhibition, % at 10 µM | CHO-K1 CHOP-promoter luciferase, tunicamycin-induced, 15-18 h | actives 3.8% (n = 220,000);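 active = compounds that reduced the stress-induced luciferase reporter signal by more than about 70% of percent inhibition, limit read from the data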;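 also: 0% = tunicamycin plus vehicle and 100% = wells without tunicamycin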
# XBP1 UPR activ = activators of adaptive XBP1 UPR arm, primary screen, cell-based, CHO-XBP1 luciferase reporter, luminescence, uHTS; IRE1-XBP1 UPR activation; percent of tunicamycin response, DMSO as zero; actives 0.33% (n = 330,000); activation, % at 20 µM;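 active = versus positive control, 20 µM dose yields 30% or more activation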;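 also: 100% = tunicamycin at 10 µg/mL and 0% = DMSO only wells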
#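 incubation = overnight seeding at 37 °C, 6 h compound treatment at 37 °C | assay system = CHO-XBP1 cells stably carrying IRE1-XBP1-driven luciferase reporter | input = 1000 cells per well | detection = luciferase luminescence | dosing = single point, 20 µM final compound, 1% DMSO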
# TbMetRS confirm = T. brucei MetRS inhibitors, confirmation, biochemical, luminescence; T. brucei MetRS enzyme, luminescence (ATP depletion); inhibition, % at 11.9 µM; AID 624412, 2012; shares compounds with Tb MetRS inh; actives 93% (n = 1,400); in the data active = inhibition above about 7%
# Jurkat cytotox = Jurkat T cell cytotoxicity, cytotoxicity control for T. brucei MetRS inhibitor project, luminescence, high throughput | shares compounds with Tb MetRS inh | Jurkat cells viability, ATP luminescence | inhibition, % at 8.3 µM | actives 12% (n = 1,400); in the data active = inhibition above about 15%;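 also: 0% = vehicle and 100% = reference inhibitor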
# TbMetRS FP orth = T. brucei MetRS inhibitors, orthogonal assay for T. brucei MetRS inhibitor project, biochemical, fluorescence polarization; shares compounds with Tb MetRS inh; purified T. brucei MetRS; inhibition, % at 11.9 µM; actives 44% (n = 1,400); in the data active = inhibition above about 17%;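 also: 0% = vehicle wells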
# Numbers without * were called inactive; x = no result given. The full list was thinned out, with hits kept by preference.
SMILES,Tb MetRS inh,CHOP UPR activ,V-ATPase pH,CHOP inhibitor,XBP1 UPR activ,TbMetRS confirm,Jurkat cytotox,TbMetRS FP orth
CN(CC(=O)Nc1ccc(Cl)cc1)C(=O)c1ccc(-n2cncn2)c([N+](=O)[O-])c1,70.1*,0.9,-2.8,x,-1.5,100.3*,-2.7,84.9*
COCCNC(=O)c1ccccc1NC(=O)c1cccc([N+](=O)[O-])c1C,-0.2,0.8,-0.7,-11.5,-1.5,x,x,x
O=[N+]([O-])c1ccc(O)c(/C=N/Nc2nc3ccccc3[nH]2)c1,9.5*,5.3,-3.6,39.0,4.3,14.2*,97.5*,14.6
COc1cc(NC(=O)CSc2nnc(-c3ccncc3)o2)cc(OC)c1OC,-0.2,1.0,-0.9,x,-1.0,x,x,x
Clc1ccc2nc(C3CCN(Cc4nnnn4C4CCCCC4)CC3)[nH]c2c1,69.3*,-0.2,5.4,3.5,0.1,81.0*,2.9,55.6*
NNC(=O)c1snnc1-c1ccccc1,0.0,-0.2,6.5,-5.1,-1.5,x,x,x
c1ccc2cc3[nH]c(CN4CCOCC4)nc3cc2c1,6.6*,2.2,-2.0,0.0,8.5,12.5*,10.2,-1.3
O=C(OCC(=O)N(CCc1ccccc1)Cc1ccccc1)c1ccc(F)c(S(=O)(=O)N2CCOCC2)c1,-0.1,x,-0.2,x,x,x,x,x
COc1ccc(NC(=O)CN2CCCCC2)cc1S(=O)(=O)N1CCCCC1,0.0,0.5,-4.1,x,-2.9,x,x,x
CC1CCc2c(sc3ncn(CCO)c(=O)c23)C1 (stereo not drawn),0.1,3.3,-3.0,-9.8,2.1,x,x,x
O=C1C(NS(=O)(=O)c2ccccc2)=C(N2CCN(c3ccc(F)cc3)CC2)C(=O)c2ccccc21,0.4,2.8,-3.1,-5.9,-1.1,x,x,x
Cc1ccc(CN=C2Nc3ccccc3CS2)cc1,18.5*,1.6,0.5,40.9,1.8,31.6*,2.5,8.2
Nc1nc2ccccc2n1CCOc1ccc(Cl)cc1,25.8*,-0.5,-3.7,x,-1.8,45.2*,2.4,22.0*
CC(C)Cc1nnc(NC(=O)c2ccc(-n3cncn3)c([N+](=O)[O-])c2)s1,1.4,x,-0.7,x,x,x,x,x
CCOC(=O)C1(C)C=C(Nc2ccc(NC(C)=O)cc2)C(=O)N1c1ccc(NC(C)=O)cc1 (stereo not drawn),0.1,2.6,4.3,8.8,0.9,x,x,x
Clc1ccc(OCc2nnc(SCc3nc4ccccc4[nH]3)n2Cc2ccco2)cc1,10.9*,4.1,-5.9,81.1*,-1.0,84.0*,20.9*,66.3*
Cc1ccc(-n2ccc(=O)c(C(=O)Nc3ccc(S(=O)(=O)Nc4onc(C)c4C)cc3)n2)cc1,1.1,2.4,-4.2,x,-1.9,x,x,x
COc1ccc(NC(=O)CC2C(=O)N(C)C(=S)N2CCc2ccc(F)cc2)cc1 (stereo not drawn),49.7*,0.9,-2.5,-6.7,-2.5,66.7*,11.7,43.3*
O=C1CC(SCc2nc3ccccc3[nH]2)C(=O)N1c1cccc(F)c1 (stereo not drawn),25.7*,-1.1,-3.0,30.3,-1.3,23.1*,16.6*,9.9
CN1CCc2c(sc3c2C(=O)NC(c2ccco2)N3)C1 (stereo not drawn),1.4,2.9,1.6,32.2,-2.6,x,x,x
COCC(=O)N1C[C@H](C)[C@H](OC)CN(C)C(=O)c2cc(NC(=O)Nc3cccc(F)c3)ccc2OC[C@@H]1C,34.2*,x,x,x,x,43.0*,-2.8,17.5*
Oc1c(Cl)cc(Cl)cc1CNc1nc2ccccc2[nH]1,92.9*,1.4,-5.6,x,2.9,107.6*,0.3,101.9*
C=CCc1cccc(/C=N/n2cnnc2)c1O,-1.1,-0.8,-3.5,0.9,1.1,x,x,x
O=C(COc1ccccc1Cl)NNC(=O)c1ccc(-n2cncn2)c([N+](=O)[O-])c1,12.7*,3.3,-4.6,x,-0.4,42.5*,-3.7,21.4*
CCOC(=O)C1=C(C(F)(F)F)Nc2ncnn2C1c1ccc(OC)cc1OC (stereo not drawn),-0.6,-1.2,1.5,4.0,-1.3,x,x,x
SMILES,Tb MetRS inh,CHOP UPR activ,V-ATPase pH,CHOP inhibitor,XBP1 UPR activ,TbMetRS confirm,Jurkat cytotox,TbMetRS FP orth
O=C1CC(SCc2nc3ccccc3[nH]2)C(=O)N1c1ccc(Cl)cc1 (stereo not drawn),5.7*,-0.6,3.2,-25.2,-3.1,5.7*,-2.4,0.1
Cc1cc(=O)n(C(C)Cc2ccccc2)n1C(C)Cc1ccccc1 (stereo not drawn),-0.5,x,2.9,x,x,x,x,x
CCOc1ccc2ccccc2c1/C=N/NC(=O)CNC(=O)c1ccccc1F,-0.4,0.1,3.5,x,-0.8,x,x,x
CCOC(=O)c1c(NC(=O)CSc2n[nH]c(-c3ccco3)n2)sc(C)c1C,-0.9,-1.3,1.4,32.7,2.4,x,x,x
O=C(C(=O)N1CCN(Cc2ccc3c(c2)OCO3)CC1)c1c[nH]c2ccccc12,9.6*,0.4,-4.4,x,-6.0,24.9*,7.2,7.8
CCCCN(C(=O)c1cc2c(s1)CCC2)c1c(N)n(CCCC)c(=O)[nH]c1=O,-0.5,4.5,-4.3,x,-1.2,x,x,x
Cn1c(CN2CCCC(C(=O)c3ccc4c(c3)OCO4)C2)nc2ccccc21 (stereo not drawn),6.4*,-1.9,0.3,17.7,-1.2,12.2*,-1.2,0.7
CC(C)c1ccccc1OCCCCCNCCO,-0.7,-3.2,-2.0,40.8,1.7,x,x,x
CC(=O)c1ccc(N/N=C(/C(N)=O)C2=NC(C)(C)Cc3ccccc32)cc1,0.5,0.0,3.0,19.5,1.2,x,x,x
CCN(CC)CCN(C(=O)c1ccc2c(c1)CCCC2)c1nc2ccc(F)cc2s1,-0.6,1.3,1.5,65.3,-3.0,x,x,x
O=C(CSc1ccc(-c2nc3ccccc3[nH]2)cn1)N1CCN(C(=O)c2ccco2)CC1,7.8*,-0.7,5.1,0.5,2.4,14.7*,15.2*,12.3
O=C(NCc1nc2ccccc2[nH]1)C1=C[C@H](C2CCCCC2)C[C@H](OCCCCO)O1,58.8*,-2.7,0.4,x,-0.5,74.8*,6.7,52.8*

# High-throughput results (PubChem BioAssay)
